Measurements reported in ChEMBL document CHEMBL4138211, “Regio- and stereoselective synthesis of dispirooxindole-pyrrolocarbazole hybrids via 1,3-dipolar cycloaddition reactions: Cytotoxic activity and SAR studies” (Eur J Med Chem, 2018).
The source made the active and inactive calls. No cut-off for these calls is given here.

Key:
MCF7 [1] = assay: Antiproliferative activity against human MCF7 cells after 48 hrs by MTT assay; assay type: functional, cell-based
How it was run: (§1)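 Cells grown 1×10⁴/well for 48 h to about 75% confluence. Medium then replaced with fresh medium containing serially diluted compounds, followed by a further 48 h. MTT added for 4 h at 37 °C and formazan dissolved in DMSO for 10 min. OD read at 620 nm. IC50 taken from the viability–concentration survival curve. Three independent experiments, each in triplicate.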

A549 [2] = assay: Antiproliferative activity against human A549 cells after 48 hrs by MTT assay; assay type: functional, cell-based; how it was run: as §1
MCF7 [3] = assay: Induction of apoptosis in human MCF7 cells assessed as cell shrinkage after 24 hrs by brightfield inverted light microscopic analysis; assay type: functional, cell-based
MCF7 [4] = assay: Induction of apoptosis in human MCF7 cells assessed as membrane blebbing after 24 hrs by brightfield inverted light microscopic analysis; assay type: functional, cell-based
MCF7 [5] = assay: Induction of apoptosis in human MCF7 cells assessed as formation of floating cells after 24 hrs by brightfield inverted light microscopic analysis; assay type: functional, cell-based
A549 [6] = assay: Induction of apoptosis in human A549 cells assessed as cell shrinkage after 24 hrs by brightfield inverted light microscopic analysis; assay type: functional, cell-based
A549 [7] = assay: Induction of apoptosis in human A549 cells assessed as membrane blebbing after 24 hrs by brightfield inverted light microscopic analysis; assay type: functional, cell-based
A549 [8] = assay: Induction of apoptosis in human A549 cells assessed as formation of floating cells after 24 hrs by brightfield inverted light microscopic analysis; assay type: functional, cell-based
MCF7 [9] = assay: Induction of apoptosis in human MCF7 cells assessed as nuclear fragmentation after 24 hrs by DAPI staining-based fluorescence microscopic analysis; assay type: functional, cell-based
How it was run: (§2)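 Cells plated on glass coverslips and treated for 24 h, then fixed. Permeabilised with 0.2% Triton X-100 for 10 min at room temperature. DAPI applied for 3 min under a coverslip. Nuclei inspected by fluorescence microscopy for condensed chromatin and fragmentation, against untreated cells.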

A549 [10] = assay: Induction of apoptosis in human A549 cells assessed as nuclear fragmentation after 24 hrs by DAPI staining-based fluorescence microscopic analysis; assay type: functional, cell-based; how it was run: as §2
MCF7 [11] = assay: Induction of apoptosis in human MCF7 cells by acridine orange/ethidium bromide staining-based fluorescence microscopic analysis; assay type: functional, cell-based
How it was run: (§3)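 Treated cells collected and washed in PBS (pH 7.2). Stained with a 1:1 AO/EtBr mixture (each dye […] in water) and held 2 min. Washed twice in PBS and viewed by fluorescence microscopy at 400× with 480 nm excitation. Green intact-membrane cells distinguished from orange/red membrane-damaged cells.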

MCF7 [12] = assay: Induction of apoptosis in human MCF7 cells assessed as nuclear condensation by acridine orange/ethidium bromide staining-based fluorescence microscopic analysis; assay type: functional, cell-based; how it was run: as §3
MCF7 [13] = assay: Induction of apoptosis in human MCF7 cells assessed as damaged cell membranes by acridine orange/ethidium bromide staining-based fluorescence microscopic analysis; assay type: functional; how it was run: as §3
A549 [14] = assay: Induction of apoptosis in human A549 cells by acridine orange/ethidium bromide staining-based fluorescence microscopic analysis; assay type: functional, cell-based; how it was run: as §3
MCF7 [15] = assay: Induction of apoptosis in human MCF7 cells assessed as necrotic cells at 5 uM after 6 hrs by Annexin V-FITC/propidium iodide staining based flow cytometry (reference value: 0.0%); assay type: functional
How it was run: (§4)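 Cells at 1×10⁵/mL exposed to 5, 10 or 20 μM (printed as μM/ml) for 6 h, with an untreated control. Harvested, PBS-washed and trypsinised, then spun at 200×g for 10 min. Stained with annexin V-FITC/propidium iodide for 10-15 min at 25 °C. Quadrant analysis gives live, early apoptotic, late apoptotic and necrotic fractions.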

MCF7 [16] = assay: Induction of apoptosis in human MCF7 cells assessed as late apoptotic cells at 5 uM after 6 hrs by Annexin V-FITC/propidium iodide staining based flow cytometry (reference value: 0.0%); assay type: functional; how it was run: as §4
MCF7 [17] = assay: Induction of apoptosis in human MCF7 cells assessed as early apoptotic cells at 5 uM after 6 hrs by Annexin V-FITC/propidium iodide staining based flow cytometry (reference value: 0.88%); assay type: functional; how it was run: as §4
MCF7 [18] = assay: Induction of apoptosis in human MCF7 cells assessed as viable cells at 5 uM after 6 hrs by Annexin V-FITC/propidium iodide staining based flow cytometry (reference value: 99.12%); assay type: functional; conditions: MCF7, 6 h, read-out: Activity; how it was run: as §4
MCF7 [19] = assay: Induction of apoptosis in human MCF7 cells assessed as necrotic cells at 10 uM after 6 hrs by Annexin V-FITC/propidium iodide staining based flow cytometry (reference value: 0.0%); assay type: functional; how it was run: as §4
MCF7 [20] = assay: Induction of apoptosis in human MCF7 cells assessed as late apoptotic cells at 10 uM after 6 hrs by Annexin V-FITC/propidium iodide staining based flow cytometry (reference value: 0.0%); assay type: functional; how it was run: as §4
MCF7 [21] = assay: Induction of apoptosis in human MCF7 cells assessed as early apoptotic cells at 10 uM after 6 hrs by Annexin V-FITC/propidium iodide staining based flow cytometry (reference value: 0.88%); assay type: functional; how it was run: as §4
MCF7 [22] = assay: Induction of apoptosis in human MCF7 cells assessed as viable cells at 10 uM after 6 hrs by Annexin V-FITC/propidium iodide staining based flow cytometry (reference value: 99.12%); assay type: functional; conditions: MCF7, 6 h, read-out: Activity; how it was run: as §4
MCF7 [23] = assay: Induction of apoptosis in human MCF7 cells assessed as necrotic cells at 20 uM after 6 hrs by Annexin V-FITC/propidium iodide staining based flow cytometry (reference value: 0.0%); assay type: functional; how it was run: as §4
MCF7 [24] = assay: Induction of apoptosis in human MCF7 cells assessed as late apoptotic cells at 20 uM after 6 hrs by Annexin V-FITC/propidium iodide staining based flow cytometry (reference value: 0.0%); assay type: functional; how it was run: as §4
MCF7 [25] = assay: Induction of apoptosis in human MCF7 cells assessed as early apoptotic cells at 20 uM after 6 hrs by Annexin V-FITC/propidium iodide staining based flow cytometry (reference value: 0.88%); assay type: functional; how it was run: as §4
MCF7 [26] = assay: Induction of apoptosis in human MCF7 cells assessed as viable cells at 20 uM after 6 hrs by Annexin V-FITC/propidium iodide staining based flow cytometry (reference value: 99.12%); assay type: functional; conditions: MCF7, 6 h, read-out: Activity; how it was run: as §4
A549 [27] = assay: Induction of apoptosis in human A549 cells assessed as necrotic cells at 5 uM after 6 hrs by Annexin V-FITC/propidium iodide staining based flow cytometry (reference value: 0.0%); assay type: functional; how it was run: as §4
A549 [28] = assay: Induction of apoptosis in human A549 cells assessed as late apoptotic cells at 5 uM after 6 hrs by Annexin V-FITC/propidium iodide staining based flow cytometry (reference value: 0.0%); assay type: functional; how it was run: as §4
A549 [29] = assay: Induction of apoptosis in human A549 cells assessed as early apoptotic cells at 5 uM after 6 hrs by Annexin V-FITC/propidium iodide staining based flow cytometry (reference value: 0.77%); assay type: functional; how it was run: as §4
A549 [30] = assay: Induction of apoptosis in human A549 cells assessed as viable cells at 5 uM after 6 hrs by Annexin V-FITC/propidium iodide staining based flow cytometry (reference value: 99.23%); assay type: functional; conditions: A549, 6 h, read-out: Activity; how it was run: as §4
A549 [31] = assay: Induction of apoptosis in human A549 cells assessed as necrotic cells at 10 uM after 6 hrs by Annexin V-FITC/propidium iodide staining based flow cytometry (reference value: 0.0%); assay type: functional; how it was run: as §4
A549 [32] = assay: Induction of apoptosis in human A549 cells assessed as late apoptotic cells at 10 uM after 6 hrs by Annexin V-FITC/propidium iodide staining based flow cytometry (reference value: 0.0%); assay type: functional; how it was run: as §4
A549 [33] = assay: Induction of apoptosis in human A549 cells assessed as early apoptotic cells at 10 uM after 6 hrs by Annexin V-FITC/propidium iodide staining based flow cytometry (reference value: 0.77%); assay type: functional; how it was run: as §4
A549 [34] = assay: Induction of apoptosis in human A549 cells assessed as viable cells at 10 uM after 6 hrs by Annexin V-FITC/propidium iodide staining based flow cytometry (reference value: 99.23%); assay type: functional; conditions: A549, 6 h, read-out: Activity; how it was run: as §4
A549 [35] = assay: Induction of apoptosis in human A549 cells assessed as necrotic cells at 20 uM after 6 hrs by Annexin V-FITC/propidium iodide staining based flow cytometry (reference value: 0.0%); assay type: functional; how it was run: as §4
A549 [36] = assay: Induction of apoptosis in human A549 cells assessed as late apoptotic cells at 20 uM after 6 hrs by Annexin V-FITC/propidium iodide staining based flow cytometry (reference value: 0.0%); assay type: functional; how it was run: as §4
A549 [37] = assay: Induction of apoptosis in human A549 cells assessed as early apoptotic cells at 20 uM after 6 hrs by Annexin V-FITC/propidium iodide staining based flow cytometry (reference value: 0.77%); assay type: functional; how it was run: as §4
A549 [38] = assay: Induction of apoptosis in human A549 cells assessed as viable cells at 20 uM after 6 hrs by Annexin V-FITC/propidium iodide staining based flow cytometry (reference value: 99.23%); assay type: functional; conditions: A549, 6 h, read-out: Activity; how it was run: as §4
MCF7 [39] = assay: Induction of apoptosis in human MCF7 cells assessed as increase in early apoptotic cells after 6 hrs by Annexin V-FITC/propidium iodide staining based flow cytometry; assay type: functional, cell-based; how it was run: as §4
MCF7 [40] = assay: Induction of apoptosis in human MCF7 cells assessed as increase in late apoptotic cells after 6 hrs by Annexin V-FITC/propidium iodide staining based flow cytometry; assay type: functional, cell-based; how it was run: as §4
A549 [41] = assay: Induction of apoptosis in human A549 cells assessed as increase in early apoptotic cells after 6 hrs by Annexin V-FITC/propidium iodide staining based flow cytometry; assay type: functional, cell-based; how it was run: as §4
A549 [42] = assay: Induction of apoptosis in human A549 cells assessed as increase in late apoptotic cells after 6 hrs by Annexin V-FITC/propidium iodide staining based flow cytometry; assay type: functional, cell-based; how it was run: as §4

## O=C1Nc2ccccc2[C@]12N[C@H](c1ccccc1)[C@H](c1cccs1)[C@@]21CCc2c([nH]c3ccc(Cl)cc23)C1=O
MCF7 [1]
  Activity: Dose-dependent effect
MCF7 [1]; MCF7, 48 h
  IC50: 13 µM
A549 [2]
  Activity: Dose-dependent effect
A549 [2]; A549, 48 h
  IC50: 14 µM
MCF7 [3]
  Activity: Dose-dependent effect
MCF7 [4]
  Activity: Dose-dependent effect
MCF7 [5]
  Activity: Dose-dependent effect
A549 [6]
  Activity: Dose-dependent effect
A549 [7]
  Activity: Dose-dependent effect
A549 [8]
  Activity: Dose-dependent effect
MCF7 [9]
  Activity: Active
A549 [10]
  Activity: Active
MCF7 [11]
  Activity: Active
MCF7 [12]
  Activity: Active
MCF7 [13]
  Activity: Active
A549 [14]
  Activity: Active
MCF7 [15]
  Activity: 1.81%
MCF7 [16]
  Activity: 7.55%
MCF7 [17]
  Activity: 8.19%
MCF7 [18]
  viability at 5 µM: 82.5%
MCF7 [19]
  Activity: 0.98%
MCF7 [20]
  Activity: 12.82%
MCF7 [21]
  Activity: 23.3%
MCF7 [22]
  viability at 10 µM: 62.9%
MCF7 [23]
  Activity: 1.12%
MCF7 [24]
  Activity: 30.2%
MCF7 [25]
  Activity: 33.56%
MCF7 [26]
  viability at 20 µM: 35.1%
A549 [27]
  Activity: 1.15%
A549 [28]
  Activity: 6.7%
A549 [29]
  Activity: 28.95%
A549 [30]
  viability at 5 µM: 63.2%
A549 [31]
  Activity: 2.81%
A549 [32]
  Activity: 7.65%
A549 [33]
  Activity: 17.35%
A549 [34]
  viability at 10 µM: 72.2%
A549 [35]
  Activity: 1.85%
A549 [36]
  Activity: 28.7%
A549 [37]
  Activity: 32.15%
A549 [38]
  viability at 20 µM: 37.3%
MCF7 [39]
  Activity: Dose-dependent effect
MCF7 [40]
  Activity: Dose-dependent effect
A549 [41]
  Activity: Dose-dependent effect
A549 [42]
  Activity: Dose-dependent effect
